ChEMBL document CHEMBL3826914, “Selective photodepletion of malignant T cells in extracorporeal photopheresis with selenorhodamine photosensitizers” (Bioorg Med Chem, 2016)
Calls of active or inactive are those of the source. No cut-off for these calls is given here.

Columns and labels:
HuT78 [1] = experiment: Phototoxicity against human HUT78 cells assessed as reduction in cell viability preincubated for 1 hr in dark before exposure to 1 J/cm2 irradiation after 48 hrs by MTT assay; format: functional, cell-based
Method in brief: (§1)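 HUT-78 cells in RPMI 1640 with 10% FBS, 1% HEPES and 1% penicillin-streptomycin were plated at 7.5×10^4 per well and grown 24 h. Dye was added to final 5×10^-8 to 5×10^-7 M, then 1 h in the dark. Plates were kept dark or irradiated with a 633 ± 2 nm dye laser at ~3.2 mW cm^-2 to 0.5, 1.0 or 2.0 J cm^-2. Medium was replaced, 48 h at 37 °C, then MTT read at 570 nm. Triplicate runs; EC50/LD50 by sigmoidal variable-slope fit.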

[2] = Dark toxicity against human HUT78 cells assessed as reduction in cell viability preincubated for 1 hr in dark after 48 hrs by MTT assay; format: cell-based; conditions: read-out: LD50; method in brief: as §1
[3] = Drug extrusion in human CD3 positive cells assessed as change in mean fluorescence intensity at 5 x 10^-8 M preincubated for 20 mins followed by growth in photosensitizer-free media for 30 mins by flow cytometric analysis relative to control; format: cell-based; conditions: 0.5 h, 0.05 µM
[4] = Drug extrusion in human CD4 positive cells assessed as change in mean fluorescence intensity at 5 x 10^-8 M preincubated for 20 mins followed by growth in photosensitizer-free media for 30 mins by flow cytometric analysis relative to control; format: cell-based; conditions: 0.5 h, 0.05 µM
[5] = Drug extrusion in human CD8 positive cells assessed as change in mean fluorescence intensity at 5 x 10^-8 M preincubated for 20 mins followed by growth in photosensitizer-free media for 30 mins by flow cytometric analysis relative to control; format: cell-based; conditions: 0.5 h, 0.05 µM
[6] = Drug extrusion in SEB-stimulated human CD25 positive cells assessed as change in mean fluorescence intensity at 5 x 10^-8 M preincubated for 20 mins followed by growth in photosensitizer-free media for 30 mins by flow cytometric analysis relative to control; conditions: 0.5 h, 0.05 µM
[7] = Drug extrusion in SEB-stimulated human CD25 negative cells assessed as change in mean fluorescence intensity at 5 x 10^-8 M preincubated for 20 mins followed by growth in photosensitizer-free media for 30 mins by flow cytometric analysis relative to control; conditions: 0.5 h, 0.05 µM
[8] = Drug uptake in SEB-stimulated human CD25 positive cells assessed as mean fluorescence intensity at 5 x 10^-8 M preincubated for 20 mins followed by growth in photosensitizer-free media for 30 mins by flow cytometric analysis relative to control; conditions: 0.5 h, 0.05 µM
[9] = Drug uptake in SEB-stimulated human CD25 negative cells assessed as mean fluorescence intensity at 5 x 10^-8 M preincubated for 20 mins followed by growth in photosensitizer-free media for 30 mins by flow cytometric analysis relative to control; conditions: 0.5 h, 0.05 µM
HuT78 [10] = experiment: (§2) Phototoxicity in GFP expressing human HUT78 cells co-cultured with human PBMC cells assessed as cell survival at 7.5 x 10^-8 M preincubated 20 mins in photosensitizer media followed by growth in photosensitizer-free media for 30 mins measured 18 hrs after exposure to 5 J/cm2 irradiation by FACS analysis; format: functional; conditions: HuT78, light or radiation study, read-out: Survival
Method in brief: (§3)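 Non-stimulated PBMCs from healthy donors (Ficoll-separated) were mixed 5:1 with GFP-transfected, sorted (>98%) HUT-78 cells. Cells took up 7.5×10^-8 M photosensitizer for 20 min, then spent 30 min in dye-free medium. They were exposed to 5 J cm^-2 light (600 nm LED) with rotation at 180 rpm. Survival was gated by FACS (GFP, CD3, CD4, CD8) 18 h later versus non-irradiated controls. Triplicate; mean ± SEM.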

[11] = as §2, with “Phototoxicity human CD3 positive cells co-cultured with” for “Phototoxicity in”, “HUT78” for “HUT78 cells co-cultured with human PBMC”; format: cell-based; conditions: read-out: Survival; method in brief: as §3
[12] = as §2, with “Phototoxicity human CD4 positive cells co-cultured with” for “Phototoxicity in”, “HUT78” for “HUT78 cells co-cultured with human PBMC”; format: cell-based; conditions: read-out: Survival; method in brief: as §3
[13] = as §2, with “Phototoxicity human CD8 positive cells co-cultured with” for “Phototoxicity in”, “HUT78” for “HUT78 cells co-cultured with human PBMC”; format: cell-based; conditions: read-out: Survival; method in brief: as §3
HuT78 [14] = experiment: Phototoxicity against human HUT78 cells assessed as reduction in cell viability preincubated for 1 hr in dark at 5 x 10^-8M before exposure to 0.5 to 2 J/cm2 irradiation after 48 hrs by MTT assay; format: functional, cell-based; method in brief: as §1
HuT78 [15] = experiment: Drug uptake in GFP expressing human HUT78 cells co-cultured with non-stimulated human PBMC cells assessed as change in mean fluorescence intensity at 7.5 x 10^-8 M after 20 mins followed by growth in photosensitizer-free media for 30 mins by flow cytometric analysis relative to control; format: cell-based; conditions: hut78, 0.5 h, 0.075 µM
[16] = Drug extrusion in SEB-stimulated human CD25 positive cells assessed as mean fluorescence intensity at 5 x 10^-8 M preincubated for 20 mins followed by growth in photosensitizer-free media for 30 mins by flow cytometric analysis relative to control; conditions: 0.5 h, 0.05 µM
[17] = Drug extrusion in SEB-stimulated human CD25 negative cells assessed as mean fluorescence intensity at 5 x 10^-8 M preincubated for 20 mins followed by growth in photosensitizer-free media for 30 mins by flow cytometric analysis relative to control; conditions: 0.5 h, 0.05 µM
ABCB1 [18] = experiment: Permeability from apical to basolateral side in dog MDCK2-MDR1 cells expressing ABCB1 at 5 uM after 30 mins in presence of compound 15 by LC-MS/MS analysis; format: ADME, cell-based, Canis lupus familiaris, MDCK-II; conditions: MDCK-MDR1, with compound 15 (concentration not stated), read-out: permeability
Method in brief: (§4)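 MDR1-transfected MDCKII cells (passage 16–42) were seeded at 50,000 cells cm^-2 on Transwell filters and used on day 6. Monolayers were rinsed in DPBS with 10^-2 M HEPES, pH 7.4, at 37 °C. They were preincubated 30 min in 4.3 mg/mL BSA/DPBSH with or without 5×10^-6 M P-gp inhibitor. 5 μM dye was added apically or basolaterally and samples taken after 1 h at 37 °C with nutation. Quantitation was by LC-MS/MS; P_passive is the mean of P_AB and P_BA under full inhibition. Mean ± SD.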

ABCB1 [19] = experiment: Permeability from apical to basolateral side in dog MDCK2-MDR1 cells expressing ABCB1 at 5 uM after 30 mins in absence of compound 15 by LC-MS/MS analysis; format: ADME, cell-based, Canis lupus familiaris, MDCK-II; conditions: MDCK-MDR1, read-out: permeability; method in brief: as §4
ABCB1 [20] = experiment: Permeability from basolateral to apical side in dog MDCK2-MDR1 cells expressing ABCB1 at 5 uM after 30 mins in presence of compound 15 by LC-MS/MS analysis; format: ADME, cell-based, Canis lupus familiaris, MDCK-II; conditions: MDCK-MDR1, with compound 15 (concentration not stated), read-out: permeability; method in brief: as §4
ABCB1 [21] = experiment: Permeability from basolateral to apical side in dog MDCK2-MDR1 cells expressing ABCB1 at 5 uM after 30 mins in absence of compound 15 by LC-MS/MS analysis; format: ADME, cell-based, Canis lupus familiaris, MDCK-II; conditions: MDCK-MDR1, read-out: permeability; method in brief: as §4
ABCB1 [22] = experiment: Passive permeability in dog MDCK2-MDR1 cells expressing ABCB1 at 5 uM after 30 mins in presence of compound 15 by LC-MS/MS analysis; format: ADME, cell-based, Canis lupus familiaris, MDCK-II; conditions: MDCK-MDR1, with compound 15 (concentration not stated), read-out: permeability; method in brief: as §4
[23] = Drug uptake in human HUT78 cell mitochondria by MTG-based bright field microscopic analysis; format: ADME
Method in brief: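 HUT-78 cells (5×10^5 in 0.5 mL medium) were incubated 15 min with 2×10^-7 M dye together with 5×10^-7 M MitoTracker Green. They were centrifuged and analysed by ImageStream imaging flow cytometry, with MTG excited at 488 nm (480–560 nm channel) and dye excited at 561 nm (642–745 nm channel). Colocalisation was given as the bright detail similarity score, mean ± SD over cells.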

HuT78 [24] = conditions: human, hut78, 0.5 h, 0.075 µM
HuT78 [25] = conditions: human, hut78, 0.5 h, 0.075 µM; remark: listed apart in the source

Q: For `O=C(c1ccc(C2=c3cc4c5c(c3[Se]c3c2cc2c6c3CCCN6CCC2)CCC[N+]=5CCC4)s1)N1CCCCC1.[Cl-]`, which Activity (HuT78 [1]) is on record?
A: Its Activity is “Dose-dependent effect”.

Q: And the EC50 (HuT78 [1]; HuT78, light or radiation study)?
A: The EC50 was 70 nM.

Q: What about the CC50 at 48 h [2] of the same compound?
A: The CC50 at 48 h was 730 nM.

Q: And the Activity [3]?
A: Its Activity is 54.6%.

Q: What about the Activity [4] of the same compound?
A: Its Activity is 59.1%.

Q: What about the Activity [5] of the same compound?
A: The Activity was 69%.

Q: What about the Activity [6] of the same compound?
A: The Activity was 39.9%.

Q: What about the Activity [7] of the same compound?
A: Its Activity is 59.8%.

Q: And the Flu intensity [8]?
A: The Flu intensity was 7510 a.u.

Q: And the Flu intensity [9]?
A: Its Flu intensity is 1450 a.u.

Q: What about the viability at 0.075 µM (HuT78 [10]) of the same compound?
A: The viability at 0.075 µM was 3.9%.

Q: And the viability at 18 h, 0.075 µM [11]?
A: Its viability at 18 h, 0.075 µM is 62.1%.

Q: What about the viability at 18 h, 0.075 µM [12] of the same compound?
A: The viability at 18 h, 0.075 µM was 63.3%.

Q: And the viability at 18 h, 0.075 µM [13]?
A: The viability at 18 h, 0.075 µM was 78%.

Q: What about the Activity (HuT78 [14]) of the same compound?
A: The Activity was “Active”.

Q: What about the Activity (HuT78 [15]) of the same compound?
A: Its Activity is 55.7%.

Q: What about the Flu intensity [16] of the same compound?
A: The Flu intensity was 4500 a.u.

Q: And the Flu intensity [17]?
A: The Flu intensity was 580 a.u.

Q: And the Papp A→B at 0.5 h, 5 µM (ABCB1 [18])?
A: The Papp A→B at 0.5 h, 5 µM was 0.024 ×10⁻⁶ cm/s.

Q: What about the Papp A→B at 0.5 h, 5 µM (ABCB1 [19]) of the same compound?
A: Its Papp A→B at 0.5 h, 5 µM is 0.21 ×10⁻⁶ cm/s.

Q: And the Papp B→A at 0.5 h, 5 µM (ABCB1 [20])?
A: Its Papp B→A at 0.5 h, 5 µM is 0.48 ×10⁻⁶ cm/s.

Q: And the Papp B→A at 0.5 h, 5 µM (ABCB1 [21])?
A: The Papp B→A at 0.5 h, 5 µM was 7.8 ×10⁻⁶ cm/s.

Q: And the Papp at 0.5 h, 5 µM (ABCB1 [22])?
A: The Papp at 0.5 h, 5 µM was 0.2 ×10⁻⁶ cm/s.

Q: What about the Drug uptake [23] of the same compound?
A: The Drug uptake was “Active”.

Q: And the Flu intensity (HuT78 [24])?
A: The Flu intensity was 6800 a.u.

Q: What about the Flu intensity (HuT78 [25]) of the same compound?
A: Its Flu intensity is 4500 a.u.
